The record followed here is ChEMBL document CHEMBL4138145, “Cyclic Cystine-Bridged Peptides from the Marine Sponge Clathria basilana Induce Apoptosis in Tumor Cells and Depolarize the Bacterial Cytoplasmic Membrane” (J Nat Prod, 2017).

The test system of one assay is Pseudomonas aeruginosa. Briefly: Antimicrobial activity against Pseudomonas aeruginosa after 16 to 20 hrs by broth micro dilution method. The class given is functional, organism-based. In outline:
(§1)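 Broth microdilution per CLSI in cation-adjusted Mueller-Hinton broth. Inoculum made by direct colony suspension, 5 × 10^5 CFU/mL final, added to serial 2-fold compound dilutions. Plates kept 16–20 h at 37 °C in ambient air. MIC is the lowest concentration with no visible growth. Strains are ATCC CLSI quality-control strains; A. baumannii 09987 is a Bonn clinical isolate.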

A further assay has as its system Acinetobacter baumannii. Briefly: Antimicrobial activity against Acinetobacter baumannii isolate 09987 after 16 to 20 hrs by broth micro dilution method. It counts as functional, organism-based. In outline: as §1
The subject of assay [1] is Mycobacterium tuberculosis. Nature of the assay: Antimicrobial activity against Mycobacterium tuberculosis H37Rv up to 100 uM after 5 days by resazurin dye based assay. The class given is functional, organism-based. In outline: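 M. tuberculosis H37Rv was grown aerobically at 37 °C in Middlebrook 7H9 with ADS enrichment, 0.5% glycerol and 0.05% tyloxapol, then precultured to log phase (OD600 0.5−1). Cells were seeded at 1 × 10^5 per well on 2-fold dilutions over 100−0.78 μM and held 5 days at 37 °C. Resazurin was added for 16 h at ambient temperature, then cells were formalin-fixed and fluorescence read (ex 540, em 590 nm). Growth is relative to rifampicin (0%) and DMSO (100%).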
Background: The colour change of resazurin is a common sign of viable cells or microbes.

The subject of the next assay is Escherichia coli. Nature of the assay: Antimicrobial activity against Escherichia coli after 16 to 20 hrs by broth micro dilution method. It counts as functional, organism-based. A digest of the protocol: as §1
The next assay concerns Klebsiella aerogenes. Briefly: Antimicrobial activity against Enterobacter aerogenes after 16 to 20 hrs by broth micro dilution method. The class given is functional, organism-based. In outline: as §1
The species entered for a further assay is Homo sapiens. Briefly: Cytotoxicity against human Jurkat 16 cells assessed as reduction in cell viability up to 10 uM after 24 hrs by MTT assay. It counts as functional, cell-based. A digest of the protocol:
(§2)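 Suspension cells at 5 × 10^5 cells/mL, exposed 24 h to varying compound concentrations; 0.1% v/v DMSO as negative control. MTT added to 1 mg/mL final for 60 min, cells pelleted, formazan extracted in DMSO for 25 min at rt, A570 read with 650 nm reference. Viability relative to DMSO set at 100%; IC50 from fitted curves.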

The next assay concerns Klebsiella pneumoniae. Nature of the assay: Antimicrobial activity against Klebsiella pneumoniae after 16 to 20 hrs by broth micro dilution method. It counts as functional, organism-based. A digest of the protocol: as §1
In the next assay the test system is A2780. Briefly: Cytotoxicity against human A2780 cells assessed as reduction in cell viability up to 10 uM after 72 hrs by MTT assay. It counts as functional, cell-based. In outline:
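A2780 ovarian carcinoma cells were grown in RPMI-1640 with 10% FBS, penicillin and streptomycin, about 9000 cells/well, preincubated overnight. Increasing compound concentrations were applied for 72 h, then MTT was added. Absorbance read at 544 nm minus the 690 nm reference.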
(In general: Formazan colour is commonly taken as a measure of viable cells.)

The next assay relates to Ramos. Briefly: Cytotoxicity against human Ramos cells assessed as reduction in cell viability up to 10 uM after 24 hrs by MTT assay. The class given is functional, cell-based. A digest of the protocol:
as §2

A further assay concerns NOMO-1. Briefly: Cytotoxicity against human NOMO1 cells assessed as reduction in cell viability up to 10 uM after 24 hrs by MTT assay. The class given is functional, cell-based. A digest of the protocol:
as §2

Another assay concerns HL-60. Nature of the assay: Cytotoxicity against human HL60 cells assessed as reduction in cell viability up to 10 uM after 24 hrs by MTT assay. The class given is functional, cell-based. A digest of the protocol:
as §2

Assay [2] concerns Bacillus subtilis. Nature of the assay: Induction of cell envelope stress in Bacillus subtilis isolate 1S34 assessed as increase in ypuA promoter activity at 30 ug after 14 to 18 hrs by beta-galactosidase reporter gene assay. The class given is functional, organism-based. In outline:
(§3)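 B. subtilis 1S34 β-galactosidase promoter reporters were grown in LB with spectinomycin (50 μg/mL) to stationary phase. Cells were set at 3 × 10^7 CFU/mL in LB soft agar (0.7%) containing X-Gal (150 μg/mL). Test compounds were spotted on the plates, with reference antibiotic discs as positive controls. Plates were incubated 14−18 h at 30 °C and read for promoter induction (blue colour).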

Assay [3] has as its system Bacillus subtilis. Briefly: Induction of RNA damage in Bacillus subtilis isolate 1S34 assessed as increase in helD promoter activity at 30 ug after 14 to 18 hrs by beta-galactosidase reporter gene assay. It counts as functional, organism-based. In outline:
as §3
For orientation: In a reporter assay the amount or activity of a reporter protein is the signal.

Assay [4] has as its system Bacillus subtilis. Briefly: Induction of cell envelope stress in Bacillus subtilis isolate 1S34 assessed as increase in liaI promoter activity at 30 ug after 14 to 18 hrs by beta-galactosidase reporter gene assay. The class given is functional, organism-based. A digest of the protocol:
as §3

For assay [5], the system named is Bacillus subtilis. Nature of the assay: Induction of DNA damage in Bacillus subtilis isolate 1S34 assessed as increase in yorB promoter activity at 30 ug after 14 to 18 hrs by beta-galactosidase reporter gene assay. The class given is functional, organism-based. A digest of the protocol:
as §3

The test system of assay [6] is Bacillus subtilis. Briefly: Induction of translation arrest in Bacillus subtilis isolate 1S34 assessed as increase in bmrC promoter activity at 30 ug after 14 to 18 hrs by beta-galactosidase reporter gene assay. The class given is functional, organism-based. A digest of the protocol:
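The bmrC promoter reporter in B. subtilis 1S34 was embedded at 3 × 10^7 CFU/mL in Belitzky minimal medium soft agar containing X-Gal (150 μg/mL). Test compounds were spotted, with reference antibiotic discs as positive controls. Plates were incubated at 37 °C and read for promoter-driven β-galactosidase induction.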

Assay [7] deals with Bacillus subtilis. Briefly: Induction of cell envelope stress in Bacillus subtilis isolate 1S34 assessed as increase in liaI promoter activity at 10 ug after 14 to 18 hrs by beta-galactosidase reporter gene assay. It counts as functional, organism-based. A digest of the protocol: (§4)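 Agar-based β-galactosidase promoter-reporter assay. B. subtilis 1S34 grown to stationary phase in LB with spectinomycin 50 μg/mL, then set at 3 × 10^7 CFU/mL in LB soft agar (0.7%) containing X-Gal 150 μg/mL. Test compounds spotted at 20 nmol; reference antibiotics given on paper discs (5–30 μg). Plates read for promoter induction after 14–18 h at 30 °C.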

The subject of assay [8] is Bacillus subtilis. Briefly: Induction of DNA damage in Bacillus subtilis isolate 1S34 assessed as increase in yorB promoter activity at 10 ug after 14 to 18 hrs by beta-galactosidase reporter gene assay. The class given is functional, organism-based. In outline:
as §4

Assay [9] has as its system Bacillus subtilis. Briefly: Induction of RNA damage in Bacillus subtilis isolate 1S34 assessed as increase in helD promoter activity at 10 ug after 14 to 18 hrs by beta-galactosidase reporter gene assay. It counts as functional, organism-based. In outline: as §4
Assay [10] has as its system Bacillus subtilis. Nature of the assay: Induction of translation arrest in Bacillus subtilis isolate 1S34 assessed as increase in bmrC promoter activity at 10 ug after 14 to 18 hrs by beta-galactosidase reporter gene assay. It counts as functional, organism-based.
The test system of assay [11] is Bacillus subtilis. Briefly: Induction of cell envelope stress in Bacillus subtilis isolate 1S34 assessed as increase in ypuA promoter activity at 10 ug after 14 to 18 hrs by beta-galactosidase reporter gene assay. It counts as functional, organism-based. A digest of the protocol:
as §4

Assay [12] has as its system Bacillus subtilis. Nature of the assay: Induction of DNA damage in Bacillus subtilis isolate 1S34 assessed as increase in yorB promoter activity at 5 ug after 14 to 18 hrs by beta-galactosidase reporter gene assay. It counts as functional, organism-based. A digest of the protocol:
as §4

The test system of assay [13] is Bacillus subtilis. Nature of the assay: Induction of RNA damage in Bacillus subtilis isolate 1S34 assessed as increase in helD promoter activity at 5 ug after 14 to 18 hrs by beta-galactosidase reporter gene assay. It counts as functional, organism-based. In outline: as §4
The test system of assay [14] is Bacillus subtilis. Briefly: Induction of cell envelope stress in Bacillus subtilis isolate 1S34 assessed as increase in ypuA promoter activity at 5 ug after 14 to 18 hrs by beta-galactosidase reporter gene assay. It counts as functional, organism-based. A digest of the protocol: as §4
In assay [15] the test system is Bacillus subtilis. Briefly: Induction of cell envelope stress in Bacillus subtilis isolate 1S34 assessed as increase in liaI promoter activity at 5 ug after 14 to 18 hrs by beta-galactosidase reporter gene assay. It counts as functional, organism-based. A digest of the protocol: as §4
Assay [16] has as its system Bacillus subtilis. Briefly: Induction of translation arrest in Bacillus subtilis isolate 1S34 assessed as increase in bmrC promoter activity at 5 ug after 14 to 18 hrs by beta-galactosidase reporter gene assay. It counts as functional, organism-based.

Each structure is given as a SMILES string. Active and inactive are the calls of the source. The rule behind the calls is not given here. Where a SMILES comes first, the peptide text is derived from it. Bridges are numbered along the chain shown (N, C = ends). [ ]: non-standard residue; d: D form. The star is where a group is joined. Ileψ(thiazoline)Cys = CC[C@H](C)[C@H](N)C1=N[C@H](C(=O)*)CS1; pGlu = O=C1CC[C@@H](C(=O)O)N1; dOrn = NCCC[C@@H](N)C(=O)O; X2 = C(=C\c1ccccc1)/N*; X4 = C(=C/c1ccccc1)/N*

Take `CC(C)[C@H](N)C(=O)N/C=C/c1ccccc1`: the result (in the assay on Pseudomonas aeruginosa; in the assay on Acinetobacter baumannii; in assay [1]; in the assay with Escherichia coli; in the assay on Klebsiella aerogenes; in the assay listed under Homo sapiens) was inactive. For the same compound, the result in the assay with Klebsiella pneumoniae, in the assay on A2780, in the assay on Ramos, in the assay with NOMO-1 and in the assay with HL-60 was inactive.
For the compound `CN[C@H](CC(C)C)C(=O)N[C@H]1C(=O)N[C@@H](CC(N)=O)C(=O)N[C@H]2C(=O)N[C@H]3C(=O)N[C@H](C(=O)N[C@H](C(=O)O)c4cc(O)cc(O)c4-c4cc3ccc4O)[C@H](O)c3ccc(c(Cl)c3)Oc3cc2cc(c3O[C@@H]2O[C@H](CO)[C@@H](O)[C@H](O)[C@H]2O[C@H]2C[C@](C)(N)[C@H](O)[C@H](C)O2)Oc2ccc(cc2Cl)[C@H]1O`, the outcome in the assay with Bacillus subtilis [2], in the assay with Bacillus subtilis [3], in the assay with Bacillus subtilis [4], with Bacillus subtilis [5] and in the assay with Bacillus subtilis [6] was Active.
For the compound `CO[C@H]1/C=C/O[C@@]2(C)Oc3c(C)c(O)c4c(O)c(c(/C=N/N5CCN(C)CC5)c(O)c4c3C2=O)NC(=O)/C(C)=C\C=C\[C@H](C)[C@H](O)[C@@H](C)[C@@H](O)[C@@H](C)[C@H](OC(C)=O)[C@@H]1C`, the result in the assay on Bacillus subtilis [2], in the assay on Bacillus subtilis [3], with Bacillus subtilis [4], in the assay with Bacillus subtilis [5] and in the assay with Bacillus subtilis [6] was Active.
With `O=C(N[C@H](CO)[C@H](O)c1ccc([N+](=O)[O-])cc1)C(Cl)Cl`, the result with Bacillus subtilis [7], with Bacillus subtilis [8], with Bacillus subtilis [9], in the assay on Bacillus subtilis [10] and with Bacillus subtilis [11] was Active.
`O=C(O)c1cn(C2CC2)c2cc(N3CCNCC3)c(F)cc2c1=O`: the outcome in the assay on Bacillus subtilis [12], with Bacillus subtilis [13], in the assay on Bacillus subtilis [14], in the assay with Bacillus subtilis [15] and in the assay on Bacillus subtilis [16] was Active.
Take `CC(C)C[C@@H]1NC(=O)[C@@H]2CCCN2C(=O)[C@@H]2CCCN2C(=O)[C@@H](NC(=O)[C@@H]2CCC(=O)N2)CSSC[C@@H](C(=O)N2CCC[C@H]2C(N)=O)NC1=O` ([pGlu]CPPLCP-NH2; disulfide 2-6): the result (in the assay with Pseudomonas aeruginosa; in the assay with Acinetobacter baumannii; in [1]; in the assay with Escherichia coli; with Klebsiella aerogenes; in the assay listed under Homo sapiens) was inactive. The result with Klebsiella pneumoniae, in the assay on A2780, in the assay on Ramos, in the assay on NOMO-1 and with HL-60 was inactive.
Turning to `CC[C@H](C)[C@H](NC(=O)[C@@H]1CCC(=O)N1)C(=O)N[C@@H](CC(C)C)C(=O)N[C@H]1CSSC[C@@H](C(=O)N/C=C/c2ccccc2)NC(=O)[C@H](Cc2ccccc2)NC(=O)[C@@H]2CCCN2C(=O)[C@@H]2CCCN2C1=O` ([pGlu]ILCPPFC-X2; disulfide 4-8), the result (in the assay with Pseudomonas aeruginosa; in the assay with Acinetobacter baumannii; in [1]; in the assay with Escherichia coli; in the assay with Klebsiella aerogenes; in the assay listed under Homo sapiens) was inactive. The outcome in the assay on Klebsiella pneumoniae, in the assay on A2780, with Ramos, in the assay with NOMO-1 and in the assay with HL-60 was inactive.
With `CC[C@H](C)[C@H](NC(=O)[C@@H]1CCC(=O)N1)C(=O)N[C@@H](CC(C)C)C(=O)N[C@H]1CSSC[C@@H](C(=O)N/C=C\c2ccccc2)NC(=O)[C@H](Cc2ccccc2)NC(=O)[C@@H]2CCCN2C(=O)[C@@H]2CCCN2C1=O` ([pGlu]ILCPPFC-X4; disulfide 4-8), the outcome in the assay filed under Homo sapiens, in the assay with A2780, with Ramos, in the assay on NOMO-1 and in the assay with HL-60 was inactive.
With `CC[C@H](C)[C@H](N)C1=N[C@H](C(=O)N[C@@H](CC(C)C)C(=O)N[C@H](CCC(=O)O)C(=O)N[C@H](C(=O)N[C@H]2CCCCNC(=O)[C@H](CC(N)=O)NC(=O)[C@@H](CC(=O)O)NC(=O)[C@H](Cc3cnc[nH]3)NC(=O)[C@@H](Cc3ccccc3)NC(=O)[C@H]([C@@H](C)CC)NC(=O)[C@@H](CCCN)NC2=O)[C@@H](C)CC)CS1` ({Ileψ(thiazoline)Cys}-L[dE]IK[dOrn]I[dF]H[dD]N; lactam 4-C), the outcome in the assay on Bacillus subtilis [7], in the assay with Bacillus subtilis [8], in the assay with Bacillus subtilis [9], with Bacillus subtilis [10] and in the assay with Bacillus subtilis [11] was Active.
